One experiment deals with T1, AKR1C2 (Homo sapiens, UniProt P52895).
T1 sequence (P52895 1-323): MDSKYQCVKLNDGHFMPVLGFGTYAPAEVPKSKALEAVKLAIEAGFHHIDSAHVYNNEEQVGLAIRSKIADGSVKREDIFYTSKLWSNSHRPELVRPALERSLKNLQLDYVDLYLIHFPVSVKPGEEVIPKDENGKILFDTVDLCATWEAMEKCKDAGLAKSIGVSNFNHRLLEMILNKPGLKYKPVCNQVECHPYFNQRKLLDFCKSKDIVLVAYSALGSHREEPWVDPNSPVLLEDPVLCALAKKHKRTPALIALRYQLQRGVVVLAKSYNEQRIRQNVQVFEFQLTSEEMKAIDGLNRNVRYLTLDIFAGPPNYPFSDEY
Nature of the experiment: Inhibition assay for recombinant AKR1C2. The class given is biochemical. The following applies: for inhibition at 10 µM: pH 9, read-out: AKR1C2 Inhibition (%) 10 μM. The gist of the method: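 Rates are followed as NADH absorbance increase at 340 nm, with recombinant AKR1C2 (0.3 µM, added last) and 180 µM final 1-acenaphthenol. The mix is 2.3 mM NAD⁺, 0.09 M potassium phosphate pH 9.0, 0.005% Triton X-114 and 0.05% DMSO, plus test compound in DMSO. Duplicates, two independent experiments. IC50 is fitted from residual activity vs log concentration; inhibition mode, KM, KI and α are fitted from kinetics.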

The target in another experiment is T2, AKR1C1 (Homo sapiens, UniProt Q04828).
T2 sequence (Q04828 1-323): T1 sequence (P52895 1-323) with V38T, H47R, V54L, S87C, M151V, H170R, L172Q
Nature of the experiment: Inhibition assay for recombinant AKR1C1. Format: biochemical. The note with it: for inhibition at 10 µM: pH 9, read-out: AKR1C1 Inhibition (%) 10 μM. The essentials: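 Human recombinant AKR1C1 oxidising 1-acenaphthenol (90 µM final) with 2.3 mM NAD⁺, in 0.09 M potassium phosphate pH 9.0, 0.005% Triton X-114, 0.05% DMSO. Test compound is added in DMSO, and 0.1 µM enzyme starts the reaction. NADH rise at 340 nm gives initial velocities. Runs are in duplicate, two independent experiments. IC50 comes from residual activity vs log inhibitor; inhibition type, KM, KI and α come from kinetic fitting.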

[1] abbreviates: pH 9, read-out: AKR1C2 Inhibition (%) 100 μM.
Setting [2] is: pH 9, read-out: AKR1C1 Inhibition (%) 100 μM.

The record followed here is paper PMC8266253 (Journal of Enzyme Inhibition and Medicinal Chemistry, 2021).

Substitutions are numbered along the chain they refer to. Where two headings read alike, the source gives them in different places.

One may read the IC50 as the concentration that gives 50% inhibition. For orientation: inhibition means the change of the read-out against control, counted positive when it falls. As to `C[C@@]12CC[C@@H]3c4cc(Br)c(O)c(Cl)c4CC[C@H]3[C@@H]1CCC2=O` [2_2Br,4Cl, 2-bromo-4-chloro-3-hydroxy-13α-oestra-1,3,5(10)-trien-17-one], the IC50 stood at 3100 nM on AKR1C2 and 1700 nM on AKR1C1. The inhibition at 10 µM on AKR1C2 and on AKR1C1 was 80% in each case. The inhibition at 100 µM at AKR1C2 (setting [1]) stood at 99%; on AKR1C1 (setting [2]) it was 92.3%.
Turning to `C[C@@]12CC[C@@H]3c4cc(Br)c(O)c(I)c4CC[C@H]3[C@@H]1CCC2=O` [2_2Br,4I, 2-bromo-3-hydroxy-4-iodo-13α-oestra-1,3,5(10)-trien-17-one], the results for the IC50 at AKR1C2 and on AKR1C1 were 4400 nM and 7200 nM, respectively. In addition, the inhibition at 10 µM was 75% at AKR1C2 and 67% at AKR1C1. Moreover, the inhibition at 100 µM on AKR1C2 (setting [1]) and at AKR1C1 (setting [2]) was 100% throughout.
Turning to `C[C@@]12CC[C@@H]3c4cc(Cl)c(O)c(Br)c4CC[C@H]3[C@@H]1CCC2=O` [2_2Cl,4Br, 4-bromo-2-chloro-3-hydroxy-13α-oestra-1,3,5(10)-trien-17-one], the inhibition at 10 µM is 65% at AKR1C2 and 80% at AKR1C1. Further, the inhibition at 100 µM came out at 91.9% on AKR1C2 (setting [1]) and 93.9% at AKR1C1 (setting [2]). In addition, at AKR1C1, the 50% inhibitory concentration (IC50) is 1900 nM.
Turning to `C[C@@]12CC[C@@H]3c4cc(Cl)c(O)c(I)c4CC[C@H]3[C@@H]1CCC2=O` [2_2Cl,4I, 2-chloro-3-hydroxy-4-iodo-13α-oestra-1,3,5(10)-trien-17-one], the IC50 at AKR1C2 was determined as 4600 nM. Besides, the inhibition at 10 µM on AKR1C2 worked out at 73%; at AKR1C1, 50%. Also, the results for the inhibition at 100 µM at AKR1C2 (setting [1]) and at AKR1C1 (setting [2]) were 89.2% and 82.6%, respectively.
As usually defined, the Ki is a dissociation constant, usually derived from enzyme kinetics or from competition with a known ligand. With `C[C@@]12CC[C@@H]3c4cc(I)c(O)c(Br)c4CC[C@H]3[C@@H]1CCC2=O` [2_2I,4Br, 4-bromo-3-hydroxy-2-iodo-13α-oestra-1,3,5(10)-trien-17-one], the values for the inhibition at 10 µM at AKR1C2 and on AKR1C1 were 59.5% and 90.7%, respectively. Besides, the inhibition at 100 µM at AKR1C2 (setting [1]) amounted to 74.7%; on AKR1C2 (read-out: Biological activity AKR1C2 (biological inhibition at 100 μM)), 74.7%; on AKR1C1 (setting [2]), 93.4%; on AKR1C1 (read-out: Biological activity AKR1C1 (biological inhibition at 100 μM)), 93.4%. Further, the 50% inhibitory concentration (IC50) at AKR1C1 was determined as 700 nM. For the same compound, the inhibitory constant (Ki) at AKR1C1 came out at 570 nM. Besides, the “Type of inhibition of AKR1C1” value at AKR1C1 (kinetic studies) is “mixed type of inhibition”.
In the case of `C[C@@]12CC[C@@H]3c4cc(I)c(O)c(Cl)c4CC[C@H]3[C@@H]1CCC2=O` [2_2I,4Cl, 4-chloro-3-hydroxy-2-iodo-13α-oestra-1,3,5(10)-trien-17-one], the figures for the half-maximal inhibitory concentration (IC50) at AKR1C2 and at AKR1C1 were 7100 nM and 800 nM, respectively. Moreover, the inhibition at 10 µM at AKR1C2 stood at 73%; on AKR1C1 it was 90%. Moreover, the inhibition at 100 µM on AKR1C2 (setting [1]) was 87.5%; on AKR1C1 (setting [2]), 99%.
